The source of these data is ChEMBL document CHEMBL1124035, “1-Amino-substituted 4-methyl-5H-pyrido[4,3-b]indoles (gamma-carbolines) as tricyclic analogues of ellipticines: a new class of antineoplastic agents” (1988).

One may read the T/C as the result in the treated group divided by that in the control group, in per cent.

Experiment [1] deals with Calf thymus DNA. The experiment is described as follows: Apparent DNA affinity constant. The experiment is classed as nucleic-acid assay. Particulars: Bos taurus. Put shortly: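 Apparent DNA affinity constant was measured by competition with ethidium bromide. Buffer was 20 mM Na2HPO4/NaH2PO4, 0.1 M NaCl, 1 mM EDTA, pH 7.4, with calf thymus DNA at 10 μg/mL. Values are given in 10^6 M⁻¹.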

In experiment [2] the test system is Mus musculus. The experiment is described as follows: Antitumor activity against P388 leukemia in mice at a dose of 50 mg/kg administered intraperitoneally for 5 days. In kind it is functional, organism-based. Set-up: dose 50 mg/kg. The essentials:
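CDF1 hybrid male or female mice, 10 per group, were inoculated ip on day 0 with 10^6 viable P388 leukemia cells. Drug in distilled water was given ip (0.1 mL/10 g body weight) daily on days 1-5, with vehicle, 5-fluorouracil and BD 84 controls given the same way. T/C = median survival of treated/controls × 100; T/C > 128% counted as significant.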

Experiment [3] concerns Mus musculus. The experiment is described as follows: Antitumor activity against P388 leukemia in mice at a dose of 10 mg/kg administered intraperitoneally for 5 days. As to conditions: route intraperitoneal. The experiment is classed as functional. The essentials: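 CDF1 hybrid male or female mice, 10 per group, were inoculated ip with 10^6 viable P388 cells on day 0. Drugs in distilled water were given ip (0.1 mL/10 g body weight) daily D1-5. Vehicle, 5-fluorouracil and BD 84 were given the same way. T/C = median survival day of treated / controls × 100; T/C > 128% was significant; cures counted at D60.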

Experiment [4] relates to L1210. The experiment is described as follows: Ability to reduce the cell count to 50% in L1210 culture cells. In kind it is functional. Particulars: Mus musculus, read-out: ID50 (the source's name). The essentials:
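L1210 cells in exponential growth in RPMI 1640 with 2 mM glutamine, penicillin/streptomycin and 10% FCS, 37 °C, 5% CO2. Drugs dissolved in distilled water were added to cells at 0.8 × 10^5 cells/mL for 48 h, then cells were counted. ID50 is the concentration halving cell proliferation versus controls, from regression of dose-response data; mean of two independent experiments.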

As to `Cc1c[nH]c(NCCCN(C)C)c2c3ccccc3nc1-2`, the K aff in experiment [1] was 130000 M⁻¹. Moreover, the T/C result in experiment [2] is “Toxic”; in experiment [3], 129%. Besides, in experiment [4], the IC50 worked out at 160 nM.
Consider `CCN(CC)CCNc1ncc(C)c2c1c1cc(OC)ccc1n2C`, for which, in experiment [1], the K aff came to 80000 M⁻¹. Moreover, the IC50 in experiment [4] was 1200 nM.
Turning to `CCN(CC)CCCCNc1ncc(C)c2c1c1cc(O)ccc1n2C`, in experiment [1], the K aff came to 350000 M⁻¹. In addition, in experiment [4], the IC50 came out at 310 nM.
For `COc1ccc2c(c1)c1c(NCCCN3CCCC3)ncc(C)c1n2C`, in experiment [1], the K aff turned out to be 300000 M⁻¹. In experiment [4], the IC50 is 500 nM.
